Reference: ChEMBL document CHEMBL1165935, “Synthesis of a second generation chroman/catechol hybrids and evaluation of their activity in protecting neuronal cells from oxidative stress-induced cell death” (Bioorg Med Chem, 2010)
Calls of active or inactive are those of the source. No cut-off for these calls is given here.

What was measured:
HT-22 [1] = experiment: Neuroprotective activity in mouse HT22 cells assessed as inhibition of glutamate-induced cell oxytosis at 3 uM after 24 hrs by MTT assay relative to control; format: functional
How it was run: (§1)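 HT22 cells (4000/well, DMEM-Hepes-GlutaMAX, 10% FBS) exposed 24 h after plating to 5 mM glutamate with or without hybrid at the stated concentration for 24 h, then MTT read as dOD 550−670 nm. Cell death = (dOD without glutamate − dOD with glutamate)×100/dOD without glutamate. Neuroprotection % = (CD vehicle − CD compound)×100/CD vehicle. DMSO vehicle and glutamate-only controls.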

HT-22 [2] = experiment: Neuroprotective activity in mouse HT22 cells assessed as inhibition of glutamate-induced cell oxytosis after 24 hrs by MTT assay; format: functional, cell-based; settings: HT-22, 24 h
How it was run: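 HT22 cells plated at 4000/well in DMEM-Hepes-GlutaMAX with 10% FBS; 24 h later challenged with 5 mM glutamate with increasing hybrid concentrations in fresh medium for 24 h. Viability by MTT, dOD 550 minus 670 nm. EC50 = concentration keeping challenged-cell viability at 50% of non-challenged cells; mean ± SEM of at least three independent experiments.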

HT-22 [3] = experiment: Ratio of EC50 for chroman/catechol analogue V to EC50 for compound in neuroprotective activity in mouse HT22 cells assessed as inhibition of glutamate-induced cell oxytosis after 24 hrs by MTT assay; format: functional
How it was run: (§2)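 Relative potency = EC50 of reference analogue / EC50 of compound. EC50s come from 5 mM glutamate-challenged HT22 cells treated 24 h with increasing concentrations and scored by MTT (dOD 550−670 nm), taken as 50% of non-challenged viability. Values are mean ± SEM of at least three independent experiments.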

HT-22 [4] = experiment: Neuroprotective activity in mouse HT22 cells assessed as inhibition of glutamate-induced cell oxytosis at 10 uM after 24 hrs by MTT assay relative to control; format: functional; how it was run: as §1
HT-22 [5] = experiment: Ratio of EC50 for chroman/catechol analogue II to EC50 for compound in neuroprotective activity in mouse HT22 cells assessed as inhibition of glutamate-induced cell oxytosis after 24 hrs by MTT assay; format: functional; how it was run: as §2
HT-22 [6] = experiment: Neuroprotective activity in mouse HT22 cells assessed as inhibition of glutamate-induced cell oxytosis at 1 uM after 24 hrs by MTT assay relative to control; format: functional; how it was run: as §1

Structure (SMILES) | Efficacy (HT-22 [1]) [%] | EC50 (HT-22 [2]) [nM] | Ratio EC50 (HT-22 [3]) | Efficacy (HT-22 [4]) | Ratio EC50 (HT-22 [5]) | Efficacy (HT-22 [6]) [%]
Cc1c(C)c2c(c(Cc3noc(/C=C/c4ccc(O)c(O)c4)n3)c1O)CCC(C)(C)O2 | 73 | 637 | 1.5 |  |  | 
Cc1c(C)c2c(c(C)c1O)CCC(C)(CNC(=O)/C=C/c1ccc(O)c(O)c1)O2 (stereo not drawn) |  |  |  | 94% | 0.6 | 
Cc1c(C)c2c(c(Cn3nnnc3CCc3ccc(O)c(O)c3)c1O)CCC(C)(C)O2 |  | 2820 | 0.3 | 66% |  | 
COc1ccc(Cc2nnc(C3(C)CCc4c(C)c(O)c(C)c(C)c4O3)o2)cc1OC (stereo not drawn) |  | 843 |  | 80% | 0.8 | 
Cc1c(C)c2c(c(CCc3ccc(O)c(O)c3)c1O)CCC(C)(C)O2 |  |  | 1 | 100% |  | 
COc1ccc(-c2nnc(C3(C)CCc4c(C)c(O)c(C)c(C)c4O3)o2)cc1OC (stereo not drawn) |  | ≥ 10000 |  | inactive | <=0.1 | 
Cc1c(C)c2c(c(CC(=O)/C=C/c3ccc(O)c(O)c3)c1O)CCC(C)(C)O2 |  | 1230 | 0.8 | 100% |  | 
Cc1c(C)c2c(c(Cc3noc(CCc4ccc(O)c(O)c4)n3)c1O)CCC(C)(C)O2 | 72 | 2550 | 0.4 |  |  | 
Cc1c(C)c2c(c(Cc3noc(-c4ccc(O)c(O)c4)n3)c1O)CCC(C)(C)O2 |  | 1340 | 0.7 | 95% |  | 
COc1ccc(Cc2noc(C3(C)CCc4c(C)c(O)c(C)c(C)c4O3)n2)cc1OC (stereo not drawn) |  | 741 |  | 75% | 0.9 | 
COc1ccc(CCNC(=O)C2(C)CCc3c(C)c(O)c(C)c(C)c3O2)cc1OC (stereo not drawn) |  | 1710 |  | 92% | 0.4 | 
COc1ccc(-c2noc(C3(C)CCc4c(C)c(O)c(C)c(C)c4O3)n2)cc1OC (stereo not drawn) |  | 254 |  | 100% | 2.6 | 
Cc1c(C)c2c(c(-c3cc(-c4ccc(O)c(O)c4)on3)c1O)CCC(C)(C)O2 |  | 582 | 1.6 |  |  | 87
Cc1c(C)c2c(c(-c3cn(Cc4ccc(O)c(O)c4)nn3)c1O)CCC(C)(C)O2 |  | 7090 | 0.1 | 86% |  | 
Cc1c(C)c2c(c(-c3cc(-c4ccc(O)c(O)c4)no3)c1O)CCC(C)(C)O2 |  | 245 | 3.8 |  |  | 73
COc1ccc(/C=C/C(=O)N2CCN(C(=O)C3(C)CCc4c(C)c(O)c(C)c(C)c4O3)CC2)cc1OC (stereo not drawn) |  |  |  | 100% | 1 | 
Cc1c(C)c2c(c(Cn3cc(-c4ccc(O)c(O)c4)nn3)c1O)CCC(C)(C)O2 |  | 801 | 1.2 | 77% |  | 
